Results published in ChEMBL document CHEMBL1932999, “Increased susceptibility to resveratrol of Helicobacter pylori strains isolated from patients with gastric carcinoma” (2011).
Converted amounts (≈) assume the structure as drawn.

Experiments:
Assay type in all cases: functional
Helicobacter pylori [1] = experiment: Antibacterial activity against CagA-deficient Helicobacter pylori G204 isolated from chronic gastritis patient after 48 hrs compound exposure followed by incubation on Columbia-blood agar plate for 3 to 5 days
Procedure, shortened: (§1)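 Compound dissolved in water with 4% DMSO, filter-sterilized, and serially twofold diluted in Brucella broth with 10% bovine fetal serum. Inoculum from 48 h microaerobic Brucella agar-BFS cultures, added at approximately 10^6 CFU/mL final. Broth incubated microaerobically at 37 °C for 24 or 48 h, then each dilution subcultured onto Columbia-blood agar. MBC is the lowest concentration with no growth on subculture. Triplicate; mean ± SD.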

Helicobacter pylori [2] = experiment: Antibacterial activity against CagA-expressing Helicobacter pylori CCUG17874 isolated from chronic gastritis patient after 48 hrs compound exposure followed by incubation on Columbia-blood agar plate for 3 to 5 days; procedure, shortened: as §1
Helicobacter pylori [3] = experiment: Antibacterial activity against CagA-expressing Helicobacter pylori MDO21 isolated from chronic gastritis patient after 48 hrs compound exposure followed by incubation on Columbia-blood agar plate for 3 to 5 days; procedure, shortened: as §1
Helicobacter pylori [4] = experiment: Antibacterial activity against CagA-expressing Helicobacter pylori MD6 isolated from chronic gastritis patient after 48 hrs compound exposure followed by incubation on Columbia-blood agar plate for 3 to 5 days; procedure, shortened: as §1
Helicobacter pylori [5] = experiment: Antibacterial activity against CagA-expressing Helicobacter pylori 328 isolated from chronic gastritis patient after 48 hrs compound exposure followed by incubation on Columbia-blood agar plate for 3 to 5 days; procedure, shortened: as §1
Helicobacter pylori [6] = experiment: Antibacterial activity against CagA-expressing Helicobacter pylori G27 isolated from chronic gastritis patient after 48 hrs compound exposure followed by incubation on Columbia-blood agar plate for 3 to 5 days; procedure, shortened: as §1
Helicobacter pylori [7] = experiment: Antibacterial activity against CagA-expressing Helicobacter pylori Ma01 isolated from chronic gastritis patient after 48 hrs compound exposure followed by incubation on Columbia-blood agar plate for 3 to 5 days; procedure, shortened: as §1
Helicobacter pylori [8] = experiment: Antibacterial activity against CagA-expressing Helicobacter pylori SI10 isolated from chronic gastritis patient after 48 hrs compound exposure followed by incubation on Columbia-blood agar plate for 3 to 5 days
Procedure, shortened: (§2)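 Broth microdilution MBC against clinical H. pylori isolates (cagA by PCR; stocks kept frozen in Columbia broth with 20% glycerol). Compound dissolved in water with 4% DMSO, filter-sterilized, double diluted in Brucella broth with 10% fetal bovine serum. Inoculum about 10^6 CFU/mL from 48 h microaerobic Brucella agar-BFS cultures. Plates held microaerobically at 37 °C for 24 and 48 h. Each well was then spotted onto Columbia-blood agar for 3-5 days. MBC is the lowest concentration giving no regrowth. Triplicate, mean ± SD.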

Helicobacter pylori [9] = experiment: Antibacterial activity against CagA-expressing Helicobacter pylori G39 isolated from chronic gastritis patient after 48 hrs compound exposure followed by incubation on Columbia-blood agar plate for 3 to 5 days; procedure, shortened: as §1
Helicobacter pylori [10] = experiment: Antibacterial activity against CagA-expressing Helicobacter pylori G20 isolated from chronic gastritis patient after 48 hrs compound exposure followed by incubation on Columbia-blood agar plate for 3 to 5 days; procedure, shortened: as §1
Helicobacter pylori [11] = experiment: Antibacterial activity against CagA-expressing Helicobacter pylori 10K isolated from gastric carcinoma patient after 48 hrs compound exposure followed by incubation on Columbia-blood agar plate for 3 to 5 days; procedure, shortened: as §1
Helicobacter pylori [12] = experiment: Antibacterial activity against CagA-expressing Helicobacter pylori 18K7 isolated from gastric carcinoma patient after 48 hrs compound exposure followed by incubation on Columbia-blood agar plate for 3 to 5 days; procedure, shortened: as §1
Helicobacter pylori [13] = experiment: Antibacterial activity against CagA-deficient Helicobacter pylori G50 isolated from chronic gastritis patient after 24 hrs compound exposure followed by incubation on Columbia-blood agar plate for 3 to 5 days; procedure, shortened: as §1
Helicobacter pylori [14] = experiment: Antibacterial activity against CagA-deficient Helicobacter pylori G21b isolated from chronic gastritis patient after 24 hrs compound exposure followed by incubation on Columbia-blood agar plate for 3 to 5 days; procedure, shortened: as §1
Helicobacter pylori [15] = experiment: Antibacterial activity against CagA-deficient Helicobacter pylori G104 isolated from chronic gastritis patient after 24 hrs compound exposure followed by incubation on Columbia-blood agar plate for 3 to 5 days; procedure, shortened: as §1
Helicobacter pylori [16] = experiment: Antibacterial activity against CagA-deficient Helicobacter pylori Ba142 isolated from chronic gastritis patient after 24 hrs compound exposure followed by incubation on Columbia-blood agar plate for 3 to 5 days; procedure, shortened: as §1
Helicobacter pylori [17] = experiment: Antibacterial activity against CagA-deficient Helicobacter pylori NS23 isolated from chronic gastritis patient after 24 hrs compound exposure followed by incubation on Columbia-blood agar plate for 3 to 5 days; procedure, shortened: as §1
Helicobacter pylori [18] = experiment: Antibacterial activity against CagA-deficient Helicobacter pylori 328 KM isolated from chronic gastritis patient after 24 hrs compound exposure followed by incubation on Columbia-blood agar plate for 3 to 5 days; procedure, shortened: as §1
Helicobacter pylori [19] = experiment: Antibacterial activity against CagA-deficient Helicobacter pylori G12 isolated from chronic gastritis patient after 24 hrs compound exposure followed by incubation on Columbia-blood agar plate for 3 to 5 days; procedure, shortened: as §1
Helicobacter pylori [20] = experiment: Antibacterial activity against CagA-deficient Helicobacter pylori G204 isolated from chronic gastritis patient after 24 hrs compound exposure followed by incubation on Columbia-blood agar plate for 3 to 5 days; procedure, shortened: as §1
Helicobacter pylori [21] = experiment: Antibacterial activity against CagA-expressing Helicobacter pylori CCUG17874 isolated from chronic gastritis patient after 24 hrs compound exposure followed by incubation on Columbia-blood agar plate for 3 to 5 days; procedure, shortened: as §1
Helicobacter pylori [22] = experiment: Antibacterial activity against CagA-expressing Helicobacter pylori MDO21 isolated from chronic gastritis patient after 24 hrs compound exposure followed by incubation on Columbia-blood agar plate for 3 to 5 days; procedure, shortened: as §1
Helicobacter pylori [23] = experiment: Antibacterial activity against CagA-expressing Helicobacter pylori MD6 isolated from chronic gastritis patient after 24 hrs compound exposure followed by incubation on Columbia-blood agar plate for 3 to 5 days; procedure, shortened: as §1
Helicobacter pylori [24] = experiment: Antibacterial activity against CagA-expressing Helicobacter pylori 328 isolated from chronic gastritis patient after 24 hrs compound exposure followed by incubation on Columbia-blood agar plate for 3 to 5 days; procedure, shortened: as §1
Helicobacter pylori [25] = experiment: Antibacterial activity against CagA-expressing Helicobacter pylori G27 isolated from chronic gastritis patient after 24 hrs compound exposure followed by incubation on Columbia-blood agar plate for 3 to 5 days; procedure, shortened: as §1
Helicobacter pylori [26] = experiment: Antibacterial activity against CagA-expressing Helicobacter pylori Ma01 isolated from chronic gastritis patient after 24 hrs compound exposure followed by incubation on Columbia-blood agar plate for 3 to 5 days; procedure, shortened: as §1
Helicobacter pylori [27] = experiment: Antibacterial activity against CagA-expressing Helicobacter pylori SI10 isolated from chronic gastritis patient after 24 hrs compound exposure followed by incubation on Columbia-blood agar plate for 3 to 5 days; procedure, shortened: as §2
Helicobacter pylori [28] = experiment: Antibacterial activity against CagA-expressing Helicobacter pylori G39 isolated from chronic gastritis patient after 24 hrs compound exposure followed by incubation on Columbia-blood agar plate for 3 to 5 days; procedure, shortened: as §1
Helicobacter pylori [29] = experiment: Antibacterial activity against CagA-expressing Helicobacter pylori G20 isolated from chronic gastritis patient after 24 hrs compound exposure followed by incubation on Columbia-blood agar plate for 3 to 5 days; procedure, shortened: as §1
Helicobacter pylori [30] = experiment: Antibacterial activity against CagA-expressing Helicobacter pylori 10K isolated from gastric carcinoma patient after 24 hrs compound exposure followed by incubation on Columbia-blood agar plate for 3 to 5 days; procedure, shortened: as §1
Helicobacter pylori [31] = experiment: Antibacterial activity against CagA-expressing Helicobacter pylori 18K7 isolated from gastric carcinoma patient after 24 hrs compound exposure followed by incubation on Columbia-blood agar plate for 3 to 5 days; procedure, shortened: as §1
Helicobacter pylori [32] = experiment: Antibacterial activity against CagA-expressing Helicobacter pylori 10Kb isolated from gastric carcinoma patient after 24 hrs compound exposure followed by incubation on Columbia-blood agar plate for 3 to 5 days; procedure, shortened: as §1
Helicobacter pylori [33] = experiment: Antibacterial activity against CagA-expressing Helicobacter pylori 17C7 isolated from gastric carcinoma patient after 24 hrs compound exposure followed by incubation on Columbia-blood agar plate for 3 to 5 days; procedure, shortened: as §1
Helicobacter pylori [34] = experiment: Antibacterial activity against CagA-expressing Helicobacter pylori 18C7 isolated from gastric carcinoma patient after 24 hrs compound exposure followed by incubation on Columbia-blood agar plate for 3 to 5 days; procedure, shortened: as §1
Helicobacter pylori [35] = experiment: Antibacterial activity against CagA-expressing Helicobacter pylori 4Cb isolated from gastric carcinoma patient after 24 hrs compound exposure followed by incubation on Columbia-blood agar plate for 3 to 5 days; procedure, shortened: as §1

Compound `Oc1ccc(/C=C/c2cc(O)cc(O)c2)cc1` [RESVERATROL] has an MBC (Helicobacter pylori [1]) of 648 mg/L (≈ 2840 µM), an MBC (Helicobacter pylori [2]) of 295 mg/L (≈ 1290 µM) and an MBC (Helicobacter pylori [3]) of 295 mg/L (≈ 1290 µM). It also gave an MBC (Helicobacter pylori [4]) of 295 mg/L (≈ 1290 µM), an MBC (Helicobacter pylori [5]) of 295 mg/L (≈ 1290 µM) and an MBC (Helicobacter pylori [6]) of 295 mg/L (≈ 1290 µM). The MBC (Helicobacter pylori [7]) was 589 mg/L (≈ 2580 µM), the MBC (Helicobacter pylori [8]) was 295 mg/L (≈ 1290 µM) and the MBC (Helicobacter pylori [9]) was 320 mg/L (≈ 1400 µM). It also gave an MBC (Helicobacter pylori [10]) of 640 mg/L (≈ 2800 µM), an MBC (Helicobacter pylori [11]) of 74 mg/L (≈ 324 µM) and an MBC (Helicobacter pylori [12]) of 147 mg/L (≈ 644 µM). The MBC (Helicobacter pylori [13]) was 295 mg/L (≈ 1290 µM), the MBC (Helicobacter pylori [14]) was 295 mg/L (≈ 1290 µM) and the MBC (Helicobacter pylori [15]) was 295 mg/L (≈ 1290 µM). For the same compound, the MBC (Helicobacter pylori [16]) was 295 mg/L (≈ 1290 µM), the MBC (Helicobacter pylori [17]) was 147 mg/L (≈ 644 µM) and the MBC (Helicobacter pylori [18]) was 147 mg/L (≈ 644 µM). The MBC (Helicobacter pylori [19]) was 648 mg/L (≈ 2840 µM), the MBC (Helicobacter pylori [20]) was 648 mg/L (≈ 2840 µM) and the MBC (Helicobacter pylori [21]) was 589 mg/L (≈ 2580 µM). For the same compound, the MBC (Helicobacter pylori [22]) was 295 mg/L (≈ 1290 µM), the MBC (Helicobacter pylori [23]) was 589 mg/L (≈ 2580 µM) and the MBC (Helicobacter pylori [24]) was 295 mg/L (≈ 1290 µM). The MBC (Helicobacter pylori [25]) was 295 mg/L (≈ 1290 µM), the MBC (Helicobacter pylori [26]) was 589 mg/L (≈ 2580 µM) and the MBC (Helicobacter pylori [27]) was 589 mg/L (≈ 2580 µM). It also gave an MBC (Helicobacter pylori [28]) of 640 mg/L (≈ 2800 µM), an MBC (Helicobacter pylori [29]) of 1280 mg/L (≈ 5610 µM) and an MBC (Helicobacter pylori [30]) of 74 mg/L (≈ 324 µM). For the same compound, the MBC (Helicobacter pylori [31]) was 147 mg/L (≈ 644 µM), the MBC (Helicobacter pylori [32]) was 147 mg/L (≈ 644 µM) and the MBC (Helicobacter pylori [33]) was 37 mg/L (≈ 162 µM). For the same compound, the MBC (Helicobacter pylori [34]) was 37 mg/L (≈ 162 µM) and the MBC (Helicobacter pylori [35]) was 147 mg/L (≈ 644 µM).
